The results in this text go back to ChEMBL document CHEMBL1152572, “Synthesis and antimalarial activity of new chloroquine analogues carrying a multifunctional linear side chain” (Bioorg Med Chem, 2009).

A short description of assay [1]: Resistance index, ratio IC50 for chloroquine-resistant Plasmodium falciparum Dd2 to IC50 for chloroquine-sensitive Plasmodium falciparum HB3. Format: functional.
Assay [2] has as its system Plasmodium falciparum. The assay can be described thus: Antiplasmodial activity against chloroquine-resistant Plasmodium falciparum Dd2 assessed as SYBR Green 1 fluorescence emission after 72 hrs. In kind it is functional, organism-based. Conditions: Dd2, 72 h. The method, boiled down: (§1)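 Sorbitol-synchronized P. falciparum cultures (>95% ring stage) exposed to serial drug dilutions in complete medium at 0.5% parasitemia, 1% hematocrit final. Incubated 72 h, 37 °C. SYBR Green I then added, 1 h at 37 °C. Fluorescence read at 530 nm emission, 490 nm excitation. Each dilution run in triplicate; IC50 averaged from at least two separate assays.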

Assay [3] has as its system Plasmodium falciparum. The assay is described as follows: Antiplasmodial activity against chloroquine-sensitive Plasmodium falciparum HB3 assessed as SYBR Green 1 fluorescence emission after 72 hrs. In kind it is functional, organism-based. The settings on record: HB3, 72 h. The gist of the method:
as §1

Molecules are shown by their SMILES.

In general, IC50 refers to the concentration that inhibits the measured activity by half. For the compound `CCN(CC)CCCCCNCCNc1ccnc2cc(Cl)ccc12`, the Ratio IC50 in assay [1] came to 15.9. Besides, the values for the IC50 in the assay with Plasmodium falciparum [2] and in the assay on Plasmodium falciparum [3] were 0.459 µM and 0.0289 µM, respectively.

As to `CCN(CC)CCCNCCOc1ccnc2cc(Cl)ccc12`, the Ratio IC50 in assay [1] is 2.3. Also, the IC50 in the assay with Plasmodium falciparum [2] was 0.214 µM; in the assay on Plasmodium falciparum [3], 0.0946 µM.

As to `CCN(CC)CCCN(CC)CCCOc1ccnc2cc(Cl)ccc12`, the Ratio IC50 in assay [1] came out at 1.4. For the same compound, the half-inhibitory concentration (IC50) in the assay with Plasmodium falciparum [2] was 0.108 µM; in the assay on Plasmodium falciparum [3] it was 0.0775 µM.

For the compound `CCN(CC)CCCCCC(=O)NCCNc1ccnc2cc(Cl)ccc12`, the Ratio IC50 in assay [1] is 9.4. For the same compound, the IC50 in the assay on Plasmodium falciparum [2] was found to be 2.7 µM; in the assay with Plasmodium falciparum [3], 0.287 µM.

Regarding `CCN(CC)CCC(=O)NCCNc1ccnc2cc(Cl)ccc12`, the Ratio IC50 in assay [1] amounted to 24.1.

Take `CCN(CC)CCCCNCCNc1ccnc2cc(Cl)ccc12`: the Ratio IC50 in assay [1] came to 41.5. The half-inhibitory concentration (IC50) came to 1.27 µM in the assay on Plasmodium falciparum [2] and 0.0307 µM in the assay with Plasmodium falciparum [3].

In the case of `CCN(CC)CC(=O)NCCNc1ccnc2cc(Cl)ccc12`, in assay [1], the Ratio IC50 is 4.7. The IC50 was determined as 3.36 µM in the assay on Plasmodium falciparum [2] and 0.715 µM in the assay on Plasmodium falciparum [3].

As for `CCN(CC)CCC(=O)NCCCOc1ccnc2cc(Cl)ccc12`, the Ratio IC50 in assay [1] turned out to be 0.3. Further, the 50% inhibitory concentration (IC50) in the assay on Plasmodium falciparum [2] was 0.752 µM; in the assay on Plasmodium falciparum [3], 2.31 µM.

For the compound `CCN(CC)CCCC(=O)NCCNc1ccnc2cc(Cl)ccc12`, in assay [1], the Ratio IC50 amounted to 5.3. Besides, the results for the IC50 in the assay with Plasmodium falciparum [2] and in the assay on Plasmodium falciparum [3] were 1.19 µM and 0.225 µM, respectively.

As to `CCN(CC)CCC(=O)NCCOc1ccnc2cc(Cl)ccc12`, in assay [1], the Ratio IC50 amounted to 0.9. Further, the results for the IC50 with Plasmodium falciparum [2] and in the assay with Plasmodium falciparum [3] were 1.46 µM and 1.71 µM, respectively.

`CCN(CC)CCN(CC)CCNc1ccnc2cc(Cl)ccc12`: the Ratio IC50 in assay [1] worked out at 10.5. The IC50 in the assay with Plasmodium falciparum [2] was found to be 0.053 µM; with Plasmodium falciparum [3] it was 0.005 µM.

In the case of `CCN(CC)CCCCN(CC)CCNc1ccnc2cc(Cl)ccc12`, in assay [1], the Ratio IC50 is 7.1. Also, the concentration for half-maximal inhibition (IC50) with Plasmodium falciparum [2] was 0.0362 µM; in the assay with Plasmodium falciparum [3], 0.0051 µM.

As for `CCN(CC)CCCCCCN(CC)CCNc1ccnc2cc(Cl)ccc12`, in assay [1], the Ratio IC50 came out at 4. Further, the figures for the half-maximal inhibitory concentration (IC50) in the assay on Plasmodium falciparum [2] and with Plasmodium falciparum [3] were 0.0199 µM and 0.005 µM, respectively.

Consider `CCN(CC)CCCCC(=O)NCCNc1ccnc2cc(Cl)ccc12`, for which the Ratio IC50 in assay [1] worked out at 5.2. In addition, the IC50 in the assay on Plasmodium falciparum [2] was determined as 1.19 µM; with Plasmodium falciparum [3], 0.228 µM.

As for `CCN(CC)CCCNCCCOc1ccnc2cc(Cl)ccc12`, the Ratio IC50 in assay [1] was determined as 12.2. Moreover, the IC50 was 0.24 µM with Plasmodium falciparum [2] and 0.0197 µM in the assay with Plasmodium falciparum [3].

Regarding `CCN(CC)CCN(CCNc1ccnc2cc(Cl)ccc12)CCN(CC)CC`, in assay [1], the Ratio IC50 was 21.5. Moreover, the values for the IC50 in the assay with Plasmodium falciparum [2] and in the assay on Plasmodium falciparum [3] were 0.151 µM and 0.007 µM, respectively.

As for `CCN(CC)CCCN(CC)CCOc1ccnc2cc(Cl)ccc12`, in assay [1], the Ratio IC50 amounted to 1.3. In addition, the IC50 in the assay with Plasmodium falciparum [2] was found to be 0.409 µM; in the assay on Plasmodium falciparum [3], 0.321 µM.

Consider `CCN(CC)CCCCCN(CC)CCNc1ccnc2cc(Cl)ccc12`, for which, in assay [1], the Ratio IC50 was 4.3. The values for the IC50 in the assay on Plasmodium falciparum [2] and with Plasmodium falciparum [3] were 0.0387 µM and 0.0089 µM, respectively.

As for `CCN(CC)CCNCCNc1ccnc2cc(Cl)ccc12`, the Ratio IC50 in assay [1] is 145. The results for the IC50 in the assay with Plasmodium falciparum [2] and in the assay on Plasmodium falciparum [3] were 1.57 µM and 0.0108 µM, respectively.

With `CCN(CC)CCCCCCNCCNc1ccnc2cc(Cl)ccc12`, the Ratio IC50 in assay [1] was determined as 3.4. In addition, the IC50 was determined as 0.231 µM with Plasmodium falciparum [2] and 0.0689 µM in the assay with Plasmodium falciparum [3].
